Test results: ChEMBL document CHEMBL1212911, “Identification of potent and selective amidobipyridyl inhibitors of protein kinase D” (J Med Chem, 2010)
Active and inactive are the calls of the source. The calls are words filed in the database; no cut-off is given here.

Key:
[1] = molecular target: T1, Serine/threonine-protein kinase D1 (Homo sapiens, UniProt Q15139); test: Inhibition of PKD1 by TR-FRET assay
T1 sequence (Q15139 whole entry): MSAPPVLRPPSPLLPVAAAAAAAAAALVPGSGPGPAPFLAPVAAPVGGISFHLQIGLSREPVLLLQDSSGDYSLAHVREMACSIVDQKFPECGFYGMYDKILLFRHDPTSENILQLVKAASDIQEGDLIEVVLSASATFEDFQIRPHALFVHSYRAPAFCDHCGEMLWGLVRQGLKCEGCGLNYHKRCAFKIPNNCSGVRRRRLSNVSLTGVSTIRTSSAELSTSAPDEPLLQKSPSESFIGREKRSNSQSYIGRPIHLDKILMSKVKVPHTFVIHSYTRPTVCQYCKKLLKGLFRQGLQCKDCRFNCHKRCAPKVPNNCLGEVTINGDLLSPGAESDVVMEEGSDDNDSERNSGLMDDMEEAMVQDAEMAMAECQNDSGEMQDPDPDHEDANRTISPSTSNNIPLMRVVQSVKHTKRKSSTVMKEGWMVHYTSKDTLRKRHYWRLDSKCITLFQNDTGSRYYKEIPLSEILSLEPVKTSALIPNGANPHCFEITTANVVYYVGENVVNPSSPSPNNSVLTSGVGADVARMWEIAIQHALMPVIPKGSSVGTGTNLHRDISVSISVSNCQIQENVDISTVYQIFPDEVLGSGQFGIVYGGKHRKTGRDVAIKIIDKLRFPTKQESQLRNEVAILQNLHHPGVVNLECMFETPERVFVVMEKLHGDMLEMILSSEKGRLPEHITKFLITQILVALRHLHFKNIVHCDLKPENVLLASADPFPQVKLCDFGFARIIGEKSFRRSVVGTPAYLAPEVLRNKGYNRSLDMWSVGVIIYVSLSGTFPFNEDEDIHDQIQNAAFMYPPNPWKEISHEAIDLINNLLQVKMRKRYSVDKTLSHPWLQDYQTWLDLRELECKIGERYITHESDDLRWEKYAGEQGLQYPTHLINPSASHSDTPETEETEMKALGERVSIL
Outline: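 Full-length wild-type PKD1 expressed and purified from Sf9 cells, 0.2 μg/mL, in 35 mM Tris-HCl pH 7.5, 5 mM MgCl2, 0.02% Tween-20, 20 μM ATP, 1 mM DTT. Reaction started with 2 μM biotinylated syntide-2 and run 50 min at room temperature. Stopped with EDTA plus europium anti-rabbit IgG, anti-phospho-syntide-2 antibody and streptavidin-APC. LANCE TR-FRET 665/615 ratio read after 1 h. 11-point curves in triplicate gave IC50.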

[2] = Clearance in Sprague-Dawley rat at 2 mg/kg, iv and 5 mg/kg, po; type: ADME, organism-based; details: in vivo
Outline: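 Rats dosed iv 2 mg/kg (n = 2) or po 5 mg/kg (n = 3) in 10% NMP, 10% Cremophor, 80% pH 4.63 buffer. PK parameters derived from iv dosing, reported as mean ± SD.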

[3] = molecular target: Calcium/calmodulin-dependent protein kinase type II subunit delta (Homo sapiens) (UniProt Q13557); test: Inhibition of human CaMK2delta; details: concentration not given here
Outline: (§1)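 Selectivity screen run externally (Invitrogen SelectScreen). Percent inhibition measured at 1 μM compound, mean of 2 measurements.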

[4] = Inhibition of PKC-mediated phosphorylation of Ser744/748
[5] = molecular target: G protein-coupled receptor kinase 5 (Homo sapiens) (UniProt P34947); test: Inhibition of human GRK5; details: concentration not given here; outline: as §1
[6] = molecular target: T2, Serine/threonine-protein kinase D1 (Homo sapiens) (UniProt Q15139); test: Inhibition of PKD1 autophosphorylation at 1 uM
T2 sequence (whole entry): T1 sequence (Q15139 whole entry)

[7] = AUC (0 to 8 hrs) in Dahl salt-sensitive rat at 50 mg/kg, sc; type: ADME, organism-based; set-up: time < 8 hr, dose 50 mg/kg, route subcutaneous; details: plasma
Outline: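 Dahl salt-sensitive rats given 50 mg/kg sc in 10% 1 N HCl, 90% Captisol in pH buffer (10%). Plasma exposure followed over time to give AUC.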

[8] = Drug level in Dahl salt-sensitive rat left ventricle at 5 mg/kg, sc qd; details: in vivo, read-out: Drug uptake
[9] = molecular target: T3, Calcium/calmodulin-dependent protein kinase type IV (Homo sapiens) (UniProt Q16566); test: Inhibition of human CaMK4; details: concentration not given here; outline: as §1
T3 sequence (whole entry): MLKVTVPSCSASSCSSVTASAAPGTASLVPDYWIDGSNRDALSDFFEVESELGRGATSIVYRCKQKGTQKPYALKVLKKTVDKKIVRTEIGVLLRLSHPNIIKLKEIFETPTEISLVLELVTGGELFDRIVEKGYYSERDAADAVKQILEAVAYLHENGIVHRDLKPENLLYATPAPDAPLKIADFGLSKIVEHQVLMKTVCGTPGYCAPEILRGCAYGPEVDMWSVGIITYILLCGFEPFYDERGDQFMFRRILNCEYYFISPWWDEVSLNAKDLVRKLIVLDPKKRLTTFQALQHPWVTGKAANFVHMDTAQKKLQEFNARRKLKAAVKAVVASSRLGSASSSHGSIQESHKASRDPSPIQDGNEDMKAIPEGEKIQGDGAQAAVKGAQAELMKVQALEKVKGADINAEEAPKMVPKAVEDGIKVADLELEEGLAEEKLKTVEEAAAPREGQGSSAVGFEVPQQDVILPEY

[10] = molecular target: Serine/threonine-protein kinase MARK2 (Homo sapiens) (UniProt Q7KZI7); test: Inhibition of human MARK2; details: concentration not given here; outline: as §1
[11] = molecular target: Calcium/calmodulin-dependent protein kinase type II subunit beta (Homo sapiens) (UniProt Q13554); test: Inhibition of human CaMK2beta; details: concentration not given here; outline: as §1
Sequence of Calcium/calmodulin-dependent protein kinase type II subunit beta (Homo sapiens) (Q13554 whole entry): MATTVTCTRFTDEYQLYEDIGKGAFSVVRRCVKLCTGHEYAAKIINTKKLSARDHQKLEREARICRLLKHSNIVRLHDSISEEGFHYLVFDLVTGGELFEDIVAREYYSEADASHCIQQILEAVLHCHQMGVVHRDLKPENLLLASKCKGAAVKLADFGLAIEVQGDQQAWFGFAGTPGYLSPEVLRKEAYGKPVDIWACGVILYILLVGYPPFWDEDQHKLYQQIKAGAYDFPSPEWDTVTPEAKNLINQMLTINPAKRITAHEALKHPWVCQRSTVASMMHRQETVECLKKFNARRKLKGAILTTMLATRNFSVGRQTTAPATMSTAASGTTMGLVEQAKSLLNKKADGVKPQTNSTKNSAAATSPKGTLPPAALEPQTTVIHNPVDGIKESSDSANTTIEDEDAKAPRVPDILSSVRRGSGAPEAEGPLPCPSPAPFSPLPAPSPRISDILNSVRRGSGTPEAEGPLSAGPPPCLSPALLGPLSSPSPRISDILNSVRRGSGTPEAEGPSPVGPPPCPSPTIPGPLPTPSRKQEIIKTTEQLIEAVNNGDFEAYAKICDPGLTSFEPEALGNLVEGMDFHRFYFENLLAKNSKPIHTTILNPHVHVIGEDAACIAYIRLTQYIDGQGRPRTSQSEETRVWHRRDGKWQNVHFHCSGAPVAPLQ

Sequence of G protein-coupled receptor kinase 5 (Homo sapiens) (P34947 whole entry, looked up): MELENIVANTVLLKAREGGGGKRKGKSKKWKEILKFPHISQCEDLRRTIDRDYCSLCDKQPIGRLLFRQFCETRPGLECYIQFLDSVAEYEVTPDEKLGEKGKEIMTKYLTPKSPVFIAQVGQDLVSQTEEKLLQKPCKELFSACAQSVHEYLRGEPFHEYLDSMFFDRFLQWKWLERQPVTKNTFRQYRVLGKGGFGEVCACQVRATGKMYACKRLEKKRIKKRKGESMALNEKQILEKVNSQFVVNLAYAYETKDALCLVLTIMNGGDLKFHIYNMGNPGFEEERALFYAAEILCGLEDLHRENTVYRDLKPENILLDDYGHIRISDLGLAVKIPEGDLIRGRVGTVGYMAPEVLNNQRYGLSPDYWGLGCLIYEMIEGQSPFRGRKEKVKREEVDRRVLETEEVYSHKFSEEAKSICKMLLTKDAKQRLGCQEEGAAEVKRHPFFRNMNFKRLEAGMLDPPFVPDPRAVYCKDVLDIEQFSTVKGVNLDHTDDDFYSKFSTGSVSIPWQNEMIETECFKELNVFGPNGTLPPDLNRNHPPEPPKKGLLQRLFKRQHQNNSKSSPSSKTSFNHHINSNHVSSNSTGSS
Sequence of Calcium/calmodulin-dependent protein kinase type II subunit delta (Homo sapiens) (Q13557 whole entry): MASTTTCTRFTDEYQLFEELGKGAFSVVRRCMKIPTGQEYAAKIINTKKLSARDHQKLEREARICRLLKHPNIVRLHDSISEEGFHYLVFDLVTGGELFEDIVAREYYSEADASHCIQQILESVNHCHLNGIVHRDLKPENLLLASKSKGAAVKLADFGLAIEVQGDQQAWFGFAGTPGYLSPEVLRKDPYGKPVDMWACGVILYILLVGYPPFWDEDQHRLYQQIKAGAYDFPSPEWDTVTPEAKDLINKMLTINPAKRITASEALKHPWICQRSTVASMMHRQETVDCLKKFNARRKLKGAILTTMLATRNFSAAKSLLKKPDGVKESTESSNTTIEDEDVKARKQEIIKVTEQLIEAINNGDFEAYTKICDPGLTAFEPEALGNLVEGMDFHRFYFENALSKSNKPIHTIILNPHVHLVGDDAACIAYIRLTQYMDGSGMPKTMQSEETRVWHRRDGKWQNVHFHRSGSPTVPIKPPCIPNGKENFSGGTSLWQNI
Sequence of Serine/threonine-protein kinase MARK2 (Homo sapiens) (Q7KZI7 whole entry): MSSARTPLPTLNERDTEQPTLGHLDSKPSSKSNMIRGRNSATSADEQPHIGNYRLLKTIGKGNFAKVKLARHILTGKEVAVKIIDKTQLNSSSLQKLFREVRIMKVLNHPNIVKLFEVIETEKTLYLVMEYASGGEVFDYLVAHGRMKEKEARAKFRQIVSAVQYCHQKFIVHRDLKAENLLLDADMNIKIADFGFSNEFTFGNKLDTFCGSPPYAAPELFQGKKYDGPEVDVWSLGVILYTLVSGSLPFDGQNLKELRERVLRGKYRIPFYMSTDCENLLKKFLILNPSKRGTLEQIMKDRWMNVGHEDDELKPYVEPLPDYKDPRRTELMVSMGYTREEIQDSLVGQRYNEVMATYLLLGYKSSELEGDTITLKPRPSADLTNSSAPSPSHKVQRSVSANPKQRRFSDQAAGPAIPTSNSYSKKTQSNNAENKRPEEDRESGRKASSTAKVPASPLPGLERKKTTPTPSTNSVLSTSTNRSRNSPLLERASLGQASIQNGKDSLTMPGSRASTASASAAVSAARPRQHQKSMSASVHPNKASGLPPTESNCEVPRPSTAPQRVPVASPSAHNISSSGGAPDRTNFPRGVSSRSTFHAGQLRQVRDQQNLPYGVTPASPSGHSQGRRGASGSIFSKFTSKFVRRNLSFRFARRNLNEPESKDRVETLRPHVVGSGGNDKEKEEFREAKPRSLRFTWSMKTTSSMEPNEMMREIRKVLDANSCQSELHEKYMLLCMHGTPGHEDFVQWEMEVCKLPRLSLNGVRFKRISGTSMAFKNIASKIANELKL

For NC(=O)c1cc(-c2ccnc(NC3CCCCC3)c2)nc(N2CCNCC2)c1, the IC50 [1] was 1 nM, the clearance [2] was 97 mL/min/kg and the inhibition [3] was 26%. For the same molecule, the inhibition [4] was “inactive”, the inhibition [5] was 2% and the inhibition [6] was “Active”. It also gave an AUC(0-t) at 8 h [7] of 25.8 µM·h, a concentration [8] of 12 µM and an inhibition [9] of 1%. The inhibition [10] was 27% and the inhibition [11] was 3%.
